Entries after “also recorded” stand apart in the source; their conditions may differ. Like-named read-outs stand apart in the source and are kept apart here.
How the values were obtained:
[1] = test system: influenza A virus A/Aichi/2/68 (H3N2) (Aichi (H3N2)); experiment: microbe, parasite or virus in culture; assay type: cell-based; details: for IC50: read-out: IC50 (50% inhibitory concentration)
[2] = test system: influenza A virus A/California/07/09 (H1N1)pdm09 (Cal (H1N1)pdm09); experiment: microbe, parasite or virus in culture; assay type: cell-based; details: for IC50: read-out: IC50 (50% inhibitory concentration)
[3] = test system: influenza A virus A/Puerto Rico/8/34 (H1N1) (PR8 (H1N1)); experiment: microbe, parasite or virus in culture; assay type: cell-based; details: for IC50: Influenza A virus, H1N1|PR8, MDCK, read-out: IC50 (50% virus-inhibiting concentration)
[4] = test system: influenza A viruses (H1, H1pdm09, and H3 subtypes); experiment: microbe, parasite or virus in culture; assay type: cell-based; details: read-out: IC50 value (depending on the virus)
[5] = test system: influenza A virus PR8 (H1N1); assay type: cell-based
[6] = target: receptor-binding activity of viral HA of influenza A virus PR8 (H1N1) (Influenza A virus, UniProt P03452); assay type: biochemical
[7] = Cytotoxicity assay, microtetrazolium test; assay type: cell-based; details: dog, MDCK cells
Procedure, shortened: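 MDCK cells were exposed for 48 h at 36°C in 5% CO2 to threefold serial dilutions of test compound in MEM, in triplicate. After two PBS washes, cells were incubated for 1 h with MTT ([…] in PBS). The formazan was dissolved in DMSO and OD was read at 535 nm. OD was plotted against concentration to calculate CC50.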

Sequence of receptor-binding activity of viral HA of influenza A virus PR8 (H1N1) (P03452 18-343 limits assumed): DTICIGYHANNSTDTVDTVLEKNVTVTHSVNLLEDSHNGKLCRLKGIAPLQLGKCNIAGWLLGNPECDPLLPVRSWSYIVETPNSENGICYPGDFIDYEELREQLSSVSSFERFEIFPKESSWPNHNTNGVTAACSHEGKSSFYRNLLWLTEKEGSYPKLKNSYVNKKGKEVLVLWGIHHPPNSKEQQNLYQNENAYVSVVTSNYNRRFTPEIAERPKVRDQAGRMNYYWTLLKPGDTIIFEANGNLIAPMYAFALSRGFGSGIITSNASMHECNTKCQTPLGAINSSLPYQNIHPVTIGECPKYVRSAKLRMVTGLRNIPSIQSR
Sequence of receptor-binding activity of viral HA of influenza A virus PR8 (H1N1) (P03452 344-565 limits assumed): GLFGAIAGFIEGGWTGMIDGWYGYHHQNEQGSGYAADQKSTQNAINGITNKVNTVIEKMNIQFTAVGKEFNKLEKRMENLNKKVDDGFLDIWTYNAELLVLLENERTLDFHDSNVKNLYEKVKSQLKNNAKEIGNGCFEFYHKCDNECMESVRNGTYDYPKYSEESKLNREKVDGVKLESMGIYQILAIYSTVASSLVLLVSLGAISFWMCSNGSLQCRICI

SMILES	SI (selectivity index, CC50/IC50) [3]	IC50 [3]	CC50 at 48 h [7]	also measured
CC1(C)[C@H]2CC[C@]1(C)[C@H](OC(=O)C[N+](C)(C)C)C2.[I-] [10a, N,N,N-Trimethyl-2-oxo-2-((1S,2R,4S)-1,7,7-trimethylbicyclo[2.2.1]heptan-2-yloxy)ethanaminium iodide]	546	2.4 ± 0.4 µM	1310 ± 126 µM	SI (selectivity index, CC50/IC50) [1]: 142; IC50 [1]: 9.2 ± 1.3 µM; SI (selectivity index, CC50/IC50) [2]: 78; IC50 ([2]; Influenza A virus, H1N1, MDCK): 16.9 µM; IC50 [2]: 16.8 ± 3.1 µM; IC50 [4]: 2.4 to 16.8 µM; Infectious activity of the virus when compound is added late [5]: not statistically different from the control values; Time of addition at which the compound is most effective [5]: most effective when added at the early stages of the viral life cycle; also recorded: most effective when added within 0–2 hours after infection; Effect on hemagglutination titer of the virus [6]: did not change this value
CC1(C)[C@H]2CC[C@]1(C)[C@H](OC(=O)CCC[N+](C)(C)C)C2 [10c, N,N,N-Trimethyl-4-oxo-4-((1S,2R,4S)-1,7,7-trimethylbicyclo[2.2.1]heptan-2-yloxy)butan-1-aminium iodide]		> 117 µM	264 ± 15 µM	
CC[N+](C)(CC)CC(=O)O[C@H]1C[C@@H]2CC[C@@]1(C)C2(C)C.[I-] [11a, N,N-Diethyl-N-methyl-2-oxo-2-((1S,2S,4S)-1,7,7-trimethylbicyclo[2.2.1]heptan-2-yloxy)ethanaminium iodide]	3	316 ± 40 µM	850 ± 38 µM	
CC[N+](C)(CC)CCC(=O)O[C@H]1C[C@@H]2CC[C@@]1(C)C2(C)C [11b, N,N-Diethyl-N-methyl-3-oxo-3-((1S,2S,4S)-1,7,7-trimethylbicyclo[2.2.1]heptan-2-yloxy)propan-1-aminium iodide]		> 37 µM	69 ± 6 µM	
NC12CC3CC(CC(C3)C1)C2 [Amantadine, reference compound]	4	64.2 ± 4.7 µM	284 ± 21 µM	
CC(N)C1C[C@@H]2CC[C@H]1C2 (stereo partly drawn) [Deitiforine, reference compound]			1270 ± 81 µM	
NC(=O)c1ncn([C@@H]2O[C@H](CO)[C@@H](O)[C@H]2O)n1 [Ribavirin, reference compound]	>81	24.6 µM	> 2000 µM	SI (selectivity index, CC50/IC50) [1]: 52; IC50 ([1]; Influenza A virus, H3N2, MDCK): 41 ± 3.9 µM; SI (selectivity index, CC50/IC50) [2]: 61; IC50 ([2]; Influenza A virus, H1N1, MDCK): 35 ± 4.6 µM
CC(N)C12CC3CC(CC(C3)C1)C2 (stereo not drawn) [Rimantadine, reference compound]	5	67 ± 4.9 µM	335 ± 27 µM	
CC1(C)[C@@H]2CC[C@@]1(C)/C(=N/CC[N+](C)(C)C)C2.[I-] [compound 6, N,N,N-Trimethyl-2-((E)-((1R,4R)-1,7,7-trimethylbicyclo[2.2.1]heptan-2-ylidene)amino)ethanaminium iodide]	> 18	115 ± 10 µM	> 2100 µM	
CC1(C)[C@@H]2CC[C@@]1(C)/C(=N/CCC[N+](C)(C)C)C2.[I-] [compound 7, N,N,N-Trimethyl-3-((E)-((1R,4R)-1,7,7-trimethylbicyclo[2.2.1]heptan-2-ylidene)amino)propan-1-aminium iodide]	> 14	144 ± 12 µM	> 1990 µM	
